TWEAK Fn14 block – TWEAK-Fn14 signaling inhibition; TWEAK-stimulated Fn14 reporter cells, luciferase luminescence, 8 h; AID 1159606; inhibition, % at 10 µM; hit rate 2% among 360,000; in the data active = inhibition above about 50%
CaV13 FRET inh – Disruptors of the CACNA1D IQ motif to Ca2+-dependent inactivation inhibitor domain association, primary screening, Förster resonance energy transfer in intact living …; HEK cells, CFP/YFP FRET ICDI-IQ, plate reader, 10 min; percent FRET-ratio fall versus neutral wells; inhibition, % at 12.3 µM; hit rate 0.098% among 340,000;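 active = mean replicate inhibition of at least 30% and at least 1% of replicates passing that level; inconclusive = only one of the two criteria is met; inactive = neither criterion is met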;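 note: 0% = median of the neutral control wells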
TROY NFkB inh – inhibitors of TROY-dependent NF-kB signaling; hit rate 0.98% among 360,000; inhibition, % at 10 µM; Q293 LMP1-TROYcd NF-kB luciferase reporter, 4 h;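 active = compounds whose plate-normalised and pattern-corrected inhibition of the luciferase reporter signal at the single screening dose is 50% or more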
LGR2 antag – Drosophila LGR2 receptor signaling inhibition; hit rate 0.35% among 380,000; HEK293 LGR2, CRE-luciferase, bursicon-stimulated, 4 h; inhibition, % at 9.99 µM;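 active = drop in luminescence signal, shown as inhibition above about 50% in the replicate tests, limit read from the data, passing the limit was not always enough; inconclusive = probably only some replicates passing the limit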;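 note: agonist challenge used bursicon conditioned medium at about half maximal strength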
XiGFP reactiv – reactivates the inactive X chromosome in mouse fibroblasts | XiGFP mouse fibroblasts, % GFP-positive cells imaging, 3 d; cells co-treated with 5-aza-dC sensitizer; scaled so ellipticine positive control = 100% | hit rate 0.055% among 360,000 | activation, % at 7.58 µM | AID 743238;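 active = mean normalized replicate activation at least 10% and every replicate at or above 10%; inconclusive = only one of the two criteria met; inactive = mean below 10% and not all replicates reach 10%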;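 note: 0% = median of on-plate neutral control wells and 100% = ellipticine 6 µM median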
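Assay system: SV40-immortalized XiGFP fibroblast cells, line 68-5-11; buffer or medium: DMEM plus 5-aza-dC sensitizer; compound: one concentration, pinned; timing: compounds 3 days, fix/stain 15 min at room temperature; benchmarks: positive control ellipticine, 6 µM final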
Starred values were filed as active, the others as inactive. The list is not random: actives were taken first. Their share in the collection is about 2%.

What do the screens show for `COc1ccc2oc(=N)c(C(=O)Nc3ccccc3)cc2c1`?
TWEAK Fn14 block: 22; CaV13 FRET inh: -3; TROY NFkB inh: -21

Results for CS(=O)(=O)N1C[C@@H]2C(c3ccc(Br)cc3)[C@H](C1)N2CC(F)(F)F (some centres not stated) ?
XiGFP reactiv: 0

What do the screens show for `CC(C)(C)CC(=O)Nc1nnc(C(F)(F)F)s1`?
TWEAK Fn14 block: -2; CaV13 FRET inh: -3; TROY NFkB inh: 15

How did COc1ccc(S(=O)(=O)/N=C2\C=C(Nc3ccc(O)cc3)C(=O)c3ccccc32)cc1 do in these assays?
TWEAK Fn14 block: 101*; CaV13 FRET inh: -4; TROY NFkB inh: 35; LGR2 antag: 101*; XiGFP reactiv: 1

Results for C/C(=N\NC(=O)c1ccc(-c2ccccc2)cc1)C1C(=O)c2ccccc2C1=O ?
TWEAK Fn14 block: 46; CaV13 FRET inh: -2; TROY NFkB inh: 56*; LGR2 antag: 42; XiGFP reactiv: 0

What do the screens show for `C[C@H]1CN([C@@H](C)CO)S(=O)(=O)c2ccc(C#CC3CC3)cc2O[C@@H]1CN(C)Cc1ccccc1`?
LGR2 antag: 9; XiGFP reactiv: -1

Results for CC(=O)c1c(C)[nH]c(C)c1C(C)=O ?
TWEAK Fn14 block: 62*; CaV13 FRET inh: -5; TROY NFkB inh: 10

Results for Oc1cccc(-c2nc3ccccc3s2)c1 ?
TWEAK Fn14 block: 54*; CaV13 FRET inh: -2; TROY NFkB inh: 16

What do the screens show for `O=S(=O)(NC(=NC1CCCCC1)c1ccccc1)c1ccccc1`?
TWEAK Fn14 block: 12; CaV13 FRET inh: -6; TROY NFkB inh: 1; LGR2 antag: -3; XiGFP reactiv: 0

Results for COc1ccc(N(C(=O)CCl)C(C(=O)NCCc2ccccc2)c2cccs2)cc1Cl (configuration not stated) ?
TWEAK Fn14 block: 52*; CaV13 FRET inh: -5; TROY NFkB inh: -15; LGR2 antag: 22; XiGFP reactiv: 1

How did Cc1cc(C2=NNC(=NC3CCCCC3)SC2)c(C)n1-c1c(C)n(C)n(-c2ccccc2)c1=O do in these assays?
TWEAK Fn14 block: -13; CaV13 FRET inh: -5; TROY NFkB inh: 4; XiGFP reactiv: 0

Results for CC(C)NC(=O)N1C2CN(Cc3ccc(F)cc3)CC1C2c1ccc(Br)cc1 (configuration not stated) ?
XiGFP reactiv: 0

How did CNc1ccc2ncc(-c3cccc(C(=O)N(C)C)c3)n2n1 do in these assays?
TWEAK Fn14 block: 87*; CaV13 FRET inh: -5; TROY NFkB inh: 53*; LGR2 antag: 11; XiGFP reactiv: 0

How did O=C(Nc1ccccc1)Nc1ccccn1 do in these assays?
TWEAK Fn14 block: -20; CaV13 FRET inh: -8; TROY NFkB inh: -55

How did COc1ccc(-c2sc3ccc(N4CCOCC4)cc3c2C#CC2(O)CCCCC2)cc1 do in these assays?
TWEAK Fn14 block: 3; CaV13 FRET inh: -6; TROY NFkB inh: -11; LGR2 antag: -5; XiGFP reactiv: 0

How did O=C(Cc1cccs1)NCC1CCCO1 (configuration not stated) do in these assays?
TWEAK Fn14 block: 51*; CaV13 FRET inh: -9; TROY NFkB inh: 8; LGR2 antag: 1

Results for CCN(CC)c1ccc(/C=C(/C#N)c2nc3ccccc3[nH]2)c(OC(C)C)c1 ?
TWEAK Fn14 block: 76*; TROY NFkB inh: 69*

What do the screens show for `O=c1cc(-c2ccccc2)nc(Sc2ccc([N+](=O)[O-])cc2[N+](=O)[O-])[nH]1`?
TWEAK Fn14 block: 52*; CaV13 FRET inh: -5; TROY NFkB inh: 13; LGR2 antag: 6; XiGFP reactiv: 0

What do the screens show for `O=C(Nc1ccc2oc(-c3ccncc3)nc2c1)c1ccc2c(c1)OCCO2`?
TWEAK Fn14 block: -22; CaV13 FRET inh: -16; TROY NFkB inh: -16; LGR2 antag: 1; XiGFP reactiv: 0

How did CC(C)=CCCC(C)N(C=O)C(C)CCC=C(C)C (configuration not stated) do in these assays?
TWEAK Fn14 block: 53*; TROY NFkB inh: 50*

From PubChem BioAssay
